{"source": "paper PMC8647718", "about": "(Free radical biology & medicine, 2020)", "key": {"Nrf2 [1]": {"test_system": "Nrf2", "experiment": "ARE-luciferase reporter assay in HepG2-ARE cells", "type": "cell-based", "conditions": "24 h, 0–25 μM, (−) = concentration range tested did not quadruple Nrf2 activation"}, "AhR [2]": {"test_system": "AhR", "experiment": "AhR-luciferase", "type": "cell-based, mouse", "conditions": "for AhR activation CQ (concentration of quadrupling): H1L6.1c3 cells, luciferase fold vs DMSO normalized to viability"}, "AhR [3]": {"test_system": "AhR", "experiment": "AhR nuclear translocation, immunoblot of nuclear proteins in HT-29 cells", "type": "cell-based, human", "conditions": "HT-29, 1 h; GarD 12.5 μM, FICZ 0.5 μM", "outline": "(§1)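 HT-29 cells exposed to test compound at 12.5 μM, with tBHQ 50 μM or FICZ 0.5 μM as reference activators, over a 6-h time course. Cytosolic and nuclear fractions were collected at set time points, quantified by BCA, and resolved by SDS-PAGE. Blots were probed for AhR or Nrf2, with densities normalised to β-actin or lamin A/C. At least three independent experiments; mean ± SD.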"}, "AhR [4]": {"test_system": "AhR", "experiment": "AhR protein level, immunoblot of HT-29 cell lysates", "type": "cell-based, human", "conditions": "HT-29, 24 h; GarD 12.5 μM, FICZ 500 nM", "outline": "(§2)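 HT-29 cells treated for 24 h with test compound, tBHQ 50 μM or FICZ 0.5 μM as references. Densities were normalised to β-actin. Mean ± SD of triplicate experiments; one-way ANOVA with Tukey test, P ≤ 0.05.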"}, "Cyp1a1": {"test_system": "Cyp1a1", "experiment": "Cyp1a1 protein level, immunoblot of HT-29 cell lysates", "type": "cell-based, human", "conditions": "HT-29, 24 h; GarD 12.5 μM, FICZ 500 nM", "outline": "as §2"}, "Nrf2 [5]": {"test_system": "Nrf2", "experiment": "Nrf2 nuclear translocation, immunoblot of nuclear proteins in HT-29 cells", "type": "cell-based, human", "conditions": "HT-29, 1 h; GarD 12.5 μM, tBHQ 50 μM", "outline": "as §1"}, "HT-29 cells [6]": {"test_system": "HT-29 cells", "experiment": "Total intracellular ROS", "type": "cell-based, human", "conditions": "HT-29, 12 h; GarD 25 μM, tBHP 25 μM (positive control)"}, "claudin-1": {"test_system": "claudin-1", "experiment": "tBHP oxidative stress-induced TJ disruption, claudin-1 immunoblot in HT-29 cells", "type": "cell-based, human", "conditions": "HT-29, tBHP 50 μM, 16 h"}, "HT-29 cells [7]": {"test_system": "HT-29 cells", "experiment": "tBHP-induced ROS production", "type": "cell-based, human"}, "occludin [8]": {"test_system": "occludin", "experiment": "tBHP oxidative stress-induced TJ disruption, occludin immunoblot in HT-29 cells", "type": "cell-based, human", "conditions": "HT-29, tBHP 50 μM, 16 h"}, "ZO-1 [9]": {"test_system": "ZO-1", "experiment": "ZO-1 immunofluorescence microscopy in HT-29 cells", "type": "cell-based, human"}, "ZO-1 [10]": {"test_system": "ZO-1", "experiment": "tBHP oxidative stress-induced TJ disruption, ZO-1 immunoblot in HT-29 cells", "type": "cell-based, human", "conditions": "HT-29, tBHP 50 μM, 16 h"}, "HepG2-ARE cells": {"test_system": "HepG2-ARE cells", "experiment": "MTT cell viability assay in HepG2-ARE cells", "type": "cell-based", "conditions": "read-out: Nrf2 activation IC50 (cell viability reduced by half)"}, "H1L6.1c3 cells": {"test_system": "H1L6.1c3 cells", "experiment": "MTT cell viability assay in H1L6.1c3 cells", "conditions": "for IC50: Mus musculus, read-out: AhR activation IC50 (cell viability reduced by half)"}, "Nrf2 [11]": {"test_system": "Nrf2", "experiment": "Total Nrf2 protein level, immunoblot of HT-29 whole cell lysates", "type": "cell-based, human", "conditions": "GarD 0–25 μM, 24 h", "outline": "as §2"}, "heme oxygenase-1 (HO-1)": {"test_system": "heme oxygenase-1 (HO-1)", "experiment": "HO-1 protein level, immunoblot of HT-29 whole cell lysates", "type": "cell-based, human", "conditions": "GarD 0–25 μM, 24 h", "outline": "as §2"}, "ZO-1 [12]": {"test_system": "ZO-1", "experiment": "ZO-1 tight junction protein level, immunoblot in HT-29 cells", "type": "cell-based, human", "conditions": "HT-29, GarD 0–25 μM, 24 h"}, "occludin [13]": {"test_system": "occludin", "experiment": "Occludin tight junction protein level, immunoblot in HT-29 cells", "type": "cell-based, human", "conditions": "HT-29, GarD 0–25 μM, 24 h"}, "[14]": {"test_system": "ZO-2, ZO-3, claudin-1 and claudin-4", "experiment": "Other TJ proteins, immunoblot in HT-29 cells", "type": "cell-based, human", "conditions": "HT-29, GarD 0–25 μM, data not shown"}, "HT-29 monolayers": {"test_system": "HT-29 monolayers", "experiment": "In vitro permeability assay of FITC-dextran through HT-29 monolayers", "type": "cell-based, human", "conditions": "HT-29 transwell, GarD 6.25 or 12.5 μM pretreatment 6 h, 100 μM tBHP 16 h", "outline": "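HT-29 cells seeded at 1.5 × 10^5 cells/cm2 on transwell inserts and differentiated; only monolayers with TEER above 200 […] were used. Test compound was added apically for 6 h, then 100 μM tBHP for 16 h. Apical 4 kDa FITC-dextran (0.5 mg mL−1 in HBSS/HEPES), HBSS basolateral. Basolateral samples at 0.5–4 h read at 485/530 nm; % of control.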"}, "Nrf2 [15]": {"test_system": "Nrf2", "conditions": "HT-29 cells, 10 μM; cited from earlier work"}}, "note": "“And” between values parts separate entries of the source, which are not always exact repeats. Identical values can stand only once."}
{"smiles": "COc1c(O)cc2oc3cc(O)c(CC=C(C)C)c(O)c3c(=O)c2c1CC=C(C)C", "note": "[Compound 3, α-mangostin]", "values": [{"measurement": "Nrf2 activation CQ (concentration of quadrupling)", "setting": "Nrf2 [1]", "value": "16.25 ± 0.46", "unit": "µM"}]}
{"smiles": "COc1cc2oc3cc(O)c(OC)c(CC=C(C)C)c3c(=O)c2c(O)c1CC=C(C)C", "note": "[Compound 5, β-mangostin]", "values": [{"measurement": "CQ value relative to the rest of the compounds", "setting": "AhR [2]; AhR activation, H1L6 cells", "value": "10–36 times higher"}, {"measurement": "AhR activation CQ (concentration of quadrupling)", "setting": "AhR [2]; 24 h", "value": "5.125 ± 0.006", "unit": "µM"}]}
{"smiles": "O=Cc1c2[nH]c3ccccc3c2cc2[nH]c3ccccc3c12", "note": "[FICZ, 6-formylindolo[3,2-b] carbazole, reference compound]", "values": [{"measurement": "nuclear AhR accumulation (peak)", "setting": "AhR [3]", "value": 4.6, "unit": "fold increase vs control"}, {"measurement": "increase of luminescence signal", "setting": "AhR [2]; FICZ 500 nM, 24 h, H1L6 cells", "value": "43 fold of control"}, {"measurement": "increase in AhR protein", "setting": "AhR [4]", "value": 2.8, "unit": "fold"}, {"measurement": "increase in Cyp1a1 protein", "setting": "Cyp1a1", "value": 3.5, "unit": "fold"}]}
{"smiles": "CC(C)=CCc1c(O)cc2oc3cc(O)c(O)c(CC=C(C)C)c3c(=O)c2c1O", "note": "[Compound 7, γ-mangostin]", "values": [{"measurement": "Nrf2 activation CQ (concentration of quadrupling)", "setting": "Nrf2 [1]", "value": "14.93 ± 0.10", "unit": "µM"}]}
{"smiles": "CC(C)=CCc1c(O)c(CC=C(C)C)c2oc3c(O)cccc3c(=O)c2c1O", "note": "[Compound 1, 8-desoxygartanin]", "values": [{"measurement": "AhR activation CQ (concentration of quadrupling)", "setting": "AhR [2]; 24 h", "value": "0.162 ± 0.001", "unit": "µM"}, {"measurement": "Nrf2 activation CQ (concentration of quadrupling)", "setting": "Nrf2 [1]", "value": "22.19 ± 1.24", "unit": "µM"}]}
{"smiles": "CC(C)(C)c1cc(O)ccc1O", "note": "[tBHQ, tert-butyl hydroquinone, reference compound]", "values": [{"measurement": "nuclear Nrf2 level", "setting": "Nrf2 [5]", "value": "Nuclear translocation of Nrf2 was also demonstrated"}]}
{"smiles": "CC(C)(C)OO", "note": "[tBHP, tert-butyl hydroperoxide, reference compound]", "values": [{"measurement": "ROS level (DCF fluorescence) relative to untreated control", "setting": "HT-29 cells [6]", "value": 4, "unit": "fold"}, {"measurement": "reduction in claudin-1 compared to untreated controls", "setting": "claudin-1", "value": 48, "unit": "%"}, {"measurement": "increase in total ROS levels relative to controls", "setting": "HT-29 cells [7]; HT-29, 2 mM tBHP, 4 h", "value": 2, "unit": "fold"}, {"measurement": "reduction in occludin compared to untreated controls", "setting": "occludin [8]", "value": 28, "unit": "%"}, {"measurement": "ZO-1 fluorescence intensity", "setting": "ZO-1 [9]; HT-29, tBHP 50 μM, 16 h", "value": "45 % of the control"}, {"measurement": "reduction in ZO-1 compared to untreated controls", "setting": "ZO-1 [10]", "value": 68, "unit": "%"}]}
{"smiles": "CC(C)=CCc1c(O)c(CC=C(C)C)c2oc3c(O)ccc(O)c3c(=O)c2c1O", "note": "[Compound 2, gartanin]", "values": [{"measurement": "IC50", "setting": "HepG2-ARE cells", "value": "63.6 ± 1.94", "unit": "µM"}, {"measurement": "Nrf2 activation CQ (concentration of quadrupling)", "setting": "Nrf2 [1]", "value": "9.4 µM and 9.43 ± 1.90 µM"}, {"measurement": "IC50", "setting": "H1L6.1c3 cells", "value": "36.5 ± 0.71", "unit": "µM"}]}
{"smiles": "COc1c(O)cc2oc3cc(O)c(CC=C(C)C)c(O)c3c(=O)c2c1CCC(C)(C)O", "note": "[Compound 6, garcinone D]", "values": [{"measurement": "nuclear AhR accumulation (peak)", "setting": "AhR [3]", "value": 3.8, "unit": "fold increase vs control"}, {"measurement": "AhR activation CQ (concentration of quadrupling)", "setting": "AhR [2]; 24 h", "value": "0.142 µM and 0.142 ± 0.008 µM"}, {"measurement": "ROS level (DCF fluorescence) relative to untreated control", "setting": "HT-29 cells [6]", "value": 2, "unit": "fold"}, {"measurement": "nuclear Nrf2 level", "setting": "Nrf2 [5]", "value": "1.9 fold greater than the control"}, {"measurement": "increase in total Nrf2 protein vs control", "setting": "Nrf2 [11]", "value": 40, "unit": "%"}, {"measurement": "increase in HO-1 protein vs control", "setting": "heme oxygenase-1 (HO-1)", "value": 37, "unit": "%"}, {"measurement": "IC50", "setting": "HepG2-ARE cells", "value": "38.5 ± 7.27", "unit": "µM"}, {"measurement": "increase in ZO-1 protein relative to untreated controls", "setting": "ZO-1 [12]", "value": "34–83%"}, {"measurement": "suppression of tBHP-induced ROS production vs tBHP", "setting": "HT-29 cells [7]; HT-29, GarD pretreatment (0–25 μM, 6 h), dose-dependent", "value": "25 to 68", "unit": "%"}, {"measurement": "Nrf2 activation CQ (concentration of quadrupling)", "setting": "Nrf2 [1]", "value": "8.0 µM and 8.08 ± 0.07 µM"}, {"measurement": "ZO-1 intensity lost to tBHP treatment rescued", "setting": "ZO-1 [9]; HT-29, 2-h pre-treatment GarD 12.5 μM, co-incubation with tBHP 16 h", "value": 45, "unit": "%"}, {"measurement": "increase in occludin protein relative to untreated controls", "setting": "occludin [13]", "value": "22–91%"}, {"measurement": "inducing effect on other TJ proteins (ZO-2, ZO-3, claudin-1, claudin-4)", "setting": "[14]", "value": "no inducing effect"}, {"measurement": "AhR activation IC50 (cell viability reduced by half)", "setting": "H1L6.1c3 cells; H1L6 cells, MTT, max 100 μM, (−) = did not exhibit >50% cell toxicity at the concentration range tested", "value": "without exhibiting >50% H1L6 cell toxicity"}, {"measurement": "IC50", "setting": "H1L6.1c3 cells", "value": "> 100", "unit": "µM"}, {"measurement": "tBHP induced leakage of FITC-dextran", "setting": "HT-29 monolayers", "value": "dose-dependently inhibited"}]}
{"smiles": "C[S+]([O-])CCCCN=C=S", "note": "(stereo not shown) [sulforaphane]", "values": [{"measurement": "induction of Nrf2 relative to the control", "setting": "Nrf2 [15]", "value": 200, "unit": "%"}]}
